These results are taken from ChEMBL document CHEMBL1132597, “Corticotropin-releasing hormone receptor antagonists: framework design and synthesis guided by ligand conformational studies” (J Med Chem, 1999).

For orientation: Ki means a measure of affinity in units of concentration, obtained from inhibition or displacement.

SMILES strings stand for the structures.

For one assay, the target named is T1, Corticotropin-releasing factor receptor 1 (Rattus norvegicus, UniProt P35353).
T1 sequence (P35353 whole entry): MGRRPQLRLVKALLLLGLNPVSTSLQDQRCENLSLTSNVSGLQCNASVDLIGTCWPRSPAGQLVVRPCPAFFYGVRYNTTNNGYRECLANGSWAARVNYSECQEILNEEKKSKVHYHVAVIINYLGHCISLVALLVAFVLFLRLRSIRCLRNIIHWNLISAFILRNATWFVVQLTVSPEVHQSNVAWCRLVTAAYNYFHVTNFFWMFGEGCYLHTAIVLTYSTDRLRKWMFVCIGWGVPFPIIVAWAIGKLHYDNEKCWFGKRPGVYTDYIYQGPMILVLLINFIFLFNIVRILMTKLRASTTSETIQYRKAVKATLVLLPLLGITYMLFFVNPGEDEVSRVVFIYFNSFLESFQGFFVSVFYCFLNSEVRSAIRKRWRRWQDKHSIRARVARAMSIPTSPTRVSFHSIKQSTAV
In words: Binding affinity was determined against corticotropin releasing factor receptor 1.
Settings: not given
Put shortly:
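Rat CRH1 receptor-binding assay run in pH 7.2 buffer; affinity reported as Ki.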
As to `CCN(c1nc(C)cc(Cl)n1)c1ccc(C(C)C)cc1I`, the Ki result is “Not reliable”.

The assay is the same for the next values; noted with them: read-out: Ki.
In the case of `Cc1ccnc2c1c(C#N)cn2-c1ccc(C(C)C)cc1Br`, the Ki is over 10000 nM.
Regarding `Cc1cc(Cl)c2c(C#N)cn(-c3ccc(C(C)C)cc3Br)c2n1`, the Ki was 722 nM.
Turning to `Cc1cc(N2CCOCC2)c2c(C#N)cn(-c3ccc(C(C)C)cc3Br)c2n1`, the inhibition constant Ki amounted to 112 nM.
Take `Cc1ccc2c(C#N)cn(-c3ccc(C(C)C)cc3Br)c2[n+]1[O-]`: the inhibitory constant (Ki) was over 10000 nM.
Still for that read-out and setting: then `Cc1cc(Cl)nc2c1c(C#N)cn2-c1ccc(C(C)C)cc1Br`, with 446 nM.
Still for that read-out and setting: next, `COc1cc(Br)c(-n2ccc3c(C)cc(C)nc32)c(OC)c1`: 1 nM.
On the same count and under the same terms, next, `Cc1cc(C)c2c(C#N)cn(-c3ccc(C(C)C)cc3Br)c2n1`: 363 nM.
As to `Cc1ccnc2c1ccn2-c1ccc(C(C)C)cc1Br`, the Ki was over 10000 nM.
The same measure, in the same setting: next, `Cc1cc(-c2ccccc2)nc2c1ccn2-c1ccc(C(C)C)cc1Br`: over 10000 nM; `Cc1cc(-c2ccccc2)c2ccn(-c3ccc(C(C)C)cc3Br)c2n1`: 36 nM; `Cc1cc(-c2ccccc2)nc2c1c(C#N)cn2-c1ccc(C(C)C)cc1Br`: over 100000 nM.
Turning to `Cc1cc(C)c2ccn(-c3ccc(C(C)C)cc3Br)c2n1`, the Ki was determined as 47 nM.
On the same count and under the same terms, next, `COc1cc(Br)c(-n2cc(C#N)c3c(C)cc(C)nc32)c(OC)c1`: 29 nM.
As to `Cc1cc(C)c2c(C(=O)O)cn(-c3ccc(C(C)C)cc3Br)c2n1`, the Ki is over 10000 nM.
The same measure, in the same setting: then `Cc1ccc2ccn(-c3ccc(C(C)C)cc3Br)c2n1`, with 222 nM.
Still for that read-out and setting: then `Cc1cc(Cl)c2ccn(-c3ccc(C(C)C)cc3Br)c2n1`, with 67 nM; and `Cc1cc(-c2ccccc2)c2c(C#N)cn(-c3ccc(C(C)C)cc3Br)c2n1`, with 34 nM; and `Cc1ccc2c(C#N)cn(-c3ccc(C(C)C)cc3Br)c2n1`, with 1280 nM.
`Cc1cc(=O)[nH]c2c1c(C#N)cn2-c1ccc(C(C)C)cc1Br`: the Ki is over 10000 nM.
The same measure, in the same setting: next, `Cc1cc(C)c2c(C(N)=O)cn(-c3ccc(C(C)C)cc3Br)c2n1`: over 10000 nM.
Same read-out and setting: next, `Cc1cc(C)nc(Nc2ccc(C(C)C)cc2Br)n1`: over 10000 nM; `CCN(c1cc(C)nc(C)n1)c1ccc(C(C)C)cc1Br`: over 1000 nM.
Regarding `Cc1cc(C)nc(N(C)c2ccc(C(C)C)cc2I)n1`, the Ki stood at 48 nM.
The same measure, in the same setting: next, `Cc1cc(Cl)nc2c1ccn2-c1ccc(C(C)C)cc1Br`: 79 nM.
As to `CCN(c1nc(C)nc(N2CCOCC2)n1)c1c(Br)cc(OC)cc1OC`, the Ki worked out at 43 nM.
Still for that read-out and setting: then `CCN(c1nc(C)cc(N2CCOCC2)n1)c1ccc(C(C)C)cc1Br`, with 22 nM.
Consider `CCN(c1nc(C)cc(C)n1)c1c(Br)cc(OC)cc1OC`, for which the Ki amounted to 5 nM.
On to `Cc1cc(N2CCOCC2)c2ccn(-c3ccc(C(C)C)cc3Br)c2n1`, for which the Ki is 28 nM.
